Assay results: ChEMBL document CHEMBL1811892, “Synthesis and biological evaluation of loxoprofen derivatives” (Bioorg Med Chem, 2011)
Activity calls are given as the source filed them. The calls are words filed in the database; no cut-off is given here.

What was measured:
[1] = molecular target: Prostaglandin G/H synthase 1 (Homo sapiens, UniProt P23219); experiment: Inhibition of human whole blood COX-1 assessed as production of TXB2 after 24 hrs by EIA
[2] = molecular target: T1, Prostaglandin G/H synthase 2 (Homo sapiens, UniProt P35354); experiment: Inhibition of human whole blood COX-2 assessed as production of PGE2 after 24 hrs by EIA
T1 sequence (P35354 whole entry): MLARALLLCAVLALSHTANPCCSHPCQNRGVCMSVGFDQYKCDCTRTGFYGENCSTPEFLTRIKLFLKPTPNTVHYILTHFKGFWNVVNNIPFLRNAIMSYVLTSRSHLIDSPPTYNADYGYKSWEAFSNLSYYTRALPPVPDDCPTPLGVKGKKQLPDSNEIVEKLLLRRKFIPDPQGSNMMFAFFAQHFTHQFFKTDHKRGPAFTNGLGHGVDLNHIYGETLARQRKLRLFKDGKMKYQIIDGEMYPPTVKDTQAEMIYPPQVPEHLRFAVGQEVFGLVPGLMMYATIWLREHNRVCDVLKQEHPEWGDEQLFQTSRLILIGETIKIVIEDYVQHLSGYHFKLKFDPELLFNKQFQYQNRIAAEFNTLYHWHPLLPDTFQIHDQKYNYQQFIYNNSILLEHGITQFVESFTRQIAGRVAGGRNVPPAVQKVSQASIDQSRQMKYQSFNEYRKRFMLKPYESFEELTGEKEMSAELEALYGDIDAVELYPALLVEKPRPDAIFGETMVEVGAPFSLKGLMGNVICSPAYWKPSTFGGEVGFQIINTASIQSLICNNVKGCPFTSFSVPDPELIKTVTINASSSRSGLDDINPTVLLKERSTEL

[3] = Membrane permeabilization activity assessed as release of calcein from liposomes after 10 mins by fluorescence assay; assay type: physicochemical; settings: calcein-loaded liposomes, probe calcein
Procedure, shortened: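 Egg PC liposomes made by reversed-phase evaporation with 100 mM calcein (pH 7.4), washed free of untrapped dye in 10 mM phosphate buffer pH 6.8 with 150 mM NaCl. Diluted liposomes incubated with compound for 10 min at 30 °C; water as control. Calcein release read by fluorescence, excitation 490 nm, emission 520 nm.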

Rattus norvegicus [4] = experiment: Ulcerogenicity in fasted Wistar rat assessed as damage in gastric mucosa at 50 to 67 mg/kg, po measured after 8 hrs; assay type: toxicity, organism-based; set-up: dose 50-67 mg/kg, route oral; settings: in vivo
Procedure, shortened: (§1)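 Male Wistar rats (6 weeks, 180–200 g) fasted 18 h before oral NSAID dosing. Stomachs removed 8 h later. A blinded observer measured the area of each mucosal lesion in mm²; areas were summed into a gastric lesion index.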

Rattus norvegicus [5] = experiment: Reduction in PGE2 levels in fasted Wistar rat stomach at 50 to 67 mg/kg, po measured after 8 hrs; assay type: functional, organism-based
Procedure, shortened: (§2)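 Male Wistar rats (6 weeks, 180–200 g) fasted 18 h, then dosed orally with NSAIDs. Killed 8 h later and stomachs removed. Gastric PGE2 measured by EIA.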

Rattus norvegicus [6] = experiment: Antiinflammatory activity in Wistar rat assessed as inhibition of carrageenan-induced foot-pad edema at 13 mg/kg, po administered 1 hr before carrageenan challenge measured after 3 to 6 hrs by plethysmometer; assay type: functional, organism-based; set-up: dose 13 mg/kg
Procedure, shortened: (§3)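 Male Wistar rats (6 weeks, 180–200 g) given NSAIDs orally; 1 h later 100 μL of 1% carrageenan injected intradermally into the left hindpaw.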

Rattus norvegicus [7] = experiment: Inhibition of PGE2 production in carrageenan-induced Wistar rat foot-pad at 13 mg/kg, po administered 1 hr before carrageenan challenge by EIA; assay type: functional, organism-based; set-up: dose 13 mg/kg
Rattus norvegicus [8] = experiment: Ulcerogenicity in fasted Wistar rat assessed as damage in gastric mucosa at 40 to 50 mg/kg, po measured after 8 hrs; assay type: toxicity, organism-based; set-up: dose 40-50 mg/kg, route oral; settings: in vivo; procedure, shortened: as §1
Rattus norvegicus [9] = experiment: Reduction in PGE2 levels in fasted Wistar rat stomach at 40 to 50 mg/kg, po measured after 8 hrs; assay type: functional, organism-based; procedure, shortened: as §2
Rattus norvegicus [10] = experiment: Antiinflammatory activity in Wistar rat assessed as inhibition of carrageenan-induced foot-pad edema at 10 mg/kg, po administered 1 hr before carrageenan challenge measured after 3 to 6 hrs by plethysmometer; assay type: functional, organism-based; set-up: dose 10 mg/kg; procedure, shortened: as §3
Rattus norvegicus [11] = experiment: Inhibition of PGE2 production in carrageenan-induced Wistar rat foot-pad at 10 mg/kg, po administered 1 hr before carrageenan challenge by EIA; assay type: functional, organism-based; set-up: dose 10 mg/kg

Chain of Prostaglandin G/H synthase 1 (P23219 whole entry): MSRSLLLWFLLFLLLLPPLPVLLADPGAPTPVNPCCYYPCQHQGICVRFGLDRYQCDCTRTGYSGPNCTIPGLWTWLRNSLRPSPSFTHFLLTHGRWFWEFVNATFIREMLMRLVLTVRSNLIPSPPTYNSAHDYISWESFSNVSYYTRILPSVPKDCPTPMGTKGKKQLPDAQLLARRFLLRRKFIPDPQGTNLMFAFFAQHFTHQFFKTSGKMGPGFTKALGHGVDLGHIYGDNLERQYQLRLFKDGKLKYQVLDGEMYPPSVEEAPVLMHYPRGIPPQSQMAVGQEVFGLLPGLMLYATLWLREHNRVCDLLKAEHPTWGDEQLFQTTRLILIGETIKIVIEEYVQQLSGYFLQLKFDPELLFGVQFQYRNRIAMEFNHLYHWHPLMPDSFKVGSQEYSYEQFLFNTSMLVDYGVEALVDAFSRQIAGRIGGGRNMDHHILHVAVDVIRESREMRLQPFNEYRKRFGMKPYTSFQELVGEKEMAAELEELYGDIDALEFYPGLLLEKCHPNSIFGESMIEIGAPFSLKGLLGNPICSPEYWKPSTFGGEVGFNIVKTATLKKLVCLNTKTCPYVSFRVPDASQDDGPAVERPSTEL

| Compound | IC50 [1] | IC50 [2] | EC50 at 10 min [3] | other results |
| --- | --- | --- | --- | --- |
| COc1ccc(-c2cc(CC3CCCC3=O)ccc2C(C)C(=O)O)cc1 (stereo not drawn) | 74 µM | 430 µM | < 100000 µM | – |
| COc1ccc(-c2cc(C(C)C(=O)O)ccc2CC2CCCC2=O)cc1 (stereo not drawn) | 800 µM | > 1000 µM | < 100000 µM | – |
| CC(C(=O)O)c1ccc(CC2CCCC2=O)c(Br)c1 (stereo not drawn) | 49 µM | 23 µM | < 100000 µM | – |
| CC(C(=O)O)c1ccc(CC2CCCC2=O)cc1I (stereo not drawn) | 270 µM | 540 µM | – | – |
| Cc1ccc(-c2cc(CC3CCCC3=O)ccc2C(C)C(=O)O)cc1 (stereo not drawn) | 470 µM | 540 µM | < 100000 µM | – |
| CC(C(=O)[O-])c1ccc(CC2CCCC2=O)cc1-c1ccc(O)cc1.[Na+] (stereo not drawn) | 326 µM | 11 µM | 25000 µM | Activity (Rattus norvegicus [4]): Non-toxic; inhibition (Rattus norvegicus [5]): Active; Activity (Rattus norvegicus [6]): Active; inhibition (Rattus norvegicus [7]): Active |
| CC(C(=O)O)c1ccc(CC2CCCC2=O)cc1-c1ccc(F)cc1 (stereo not drawn) | 174 µM | 36 µM | 20000 µM | – |
| Cc1ccc(-c2cc(C(F)(F)F)nn2-c2ccc(S(N)(=O)=O)cc2)cc1 [CELECOXIB] | – | – | 90 µM | – |
| CC(C(=O)O)c1ccc(CC2CCCC2=O)cc1-c1ccccc1 (stereo not drawn) | 310 µM | 70 µM | < 100000 µM | – |
| CC(C(=O)O)c1ccc(CC2CCCC2=O)cc1[N+](=O)[O-] (stereo not drawn) | 93 µM | 49 µM | – | – |
| CC(C(=O)O)c1ccc(CC2CCCC2=O)c(-c2ccc(OC(F)(F)F)cc2)c1 (stereo not drawn) | 460 µM | 72 µM | < 10000 µM | – |
| CSc1ccc(-c2cc(CC3CCCC3=O)ccc2C(C)C(=O)O)cc1 (stereo not drawn) | 575 µM | 150 µM | < 100000 µM | – |
| CC(C(=O)[O-])c1ccc(CC2CCCC2=O)cc1.[Na+] (stereo not drawn) [LOXOPROFEN SODIUM] | – | – | – | Activity (Rattus norvegicus [8]): Dose-dependent effect; inhibition (Rattus norvegicus [9]): Active; Activity (Rattus norvegicus [10]): Active; inhibition (Rattus norvegicus [11]): Active |
| CC(C(=O)O)c1ccc(CC2CCCC2=O)c(-c2ccc(F)cc2)c1 (stereo not drawn) | 174 µM | 36 µM | < 100000 µM | – |
| CSc1ccc(-c2cc(C(C)C(=O)O)ccc2CC2CCCC2=O)cc1 (stereo not drawn) | 758 µM | > 1000 µM | < 10000 µM | – |
| CC(C(=O)O)c1ccc(CC2CCCC2=O)cc1-c1ccc(OC(F)(F)F)cc1 (stereo not drawn) | 515 µM | > 1000 µM | 6000 µM | – |
| CC(C(=O)O)c1ccc(C[C@H]2CCC[C@@H]2O)cc1-c1ccc(O)cc1 (mixture of isomers) | 650 µM | 20 µM | – | – |
| Cc1ccc(-c2cc(C(C)C(=O)O)ccc2CC2CCCC2=O)cc1 (stereo not drawn) | 56 µM | 420 µM | < 100000 µM | – |
| CC(C(=O)O)c1ccc(C[C@H]2CCC[C@H]2O)cc1-c1ccc(O)cc1 (mixture of isomers) | 47 µM | 17 µM | – | – |
| CC(C(=O)O)c1ccc(CC2CCCC2=O)c(-c2ccc(O)cc2)c1 (stereo not drawn) | > 1000 µM | – | – | – |
| CC(C(=O)O)c1ccc(CC2CCCC2=O)c(-c2ccc(C(=O)O)cc2)c1 (stereo not drawn) | > 1000 µM | > 1000 µM | – | – |
| CC(C(=O)O)c1ccc(CC2CCCC2=O)cc1-c1ccc(C(=O)O)cc1 (stereo not drawn) | > 1000 µM | 76 µM | < 10000 µM | – |
| CC(C(=O)O)c1ccc(CC2CCCC2=O)cc1Cl (stereo not drawn) | 4 µM | 2 µM | 100000 µM | – |
| CC(C(=O)O)c1ccc(CC2CCCC2=O)c(-c2ccccc2)c1 (stereo not drawn) | 54 µM | 290 µM | < 100000 µM | – |
